# Assay results of several laboratories.
# Protocols differ between the studies behind these lines.
# Target: Serine/threonine-protein kinase PAK 6 (PAK6, Homo sapiens, UniProt Q9NQU5)
Compound,assay,setting,quantity,result
O=c1[nH]c2ccccc2n1C1CCN(Cc2ccc(-c3[nH]c4cc5ncnc5cc4nc3-c3ccccc3)cc2)CC1,cell-free assay,0.5 µM,remaining signal,109%
Cn1cc(-c2cccc(N3CCc4c(sc5c4CC(C)(C)C5)C3=O)c2CO)cc(Nc2ccncn2)c1=O,"enzyme activity, inhibitor",1 µM,inhibition,-7%
COc1ncccc1-c1cnn2ccc(N3CCN(C(=O)OC(C)C)CC3)nc12,"binding, competition with immobilised ligand",1 µM,remaining binding,97%
Nc1ncc(-c2nc(N3CCOCC3)nc(N3CCOCC3)n2)c(C(F)F)n1,"binding, competition with immobilised ligand",10 µM,remaining binding,79%
COc1cc(Nc2ncc(F)c(Nc3ccc4c(n3)NC(=O)C(C)(C)O4)n2)cc(OC)c1OC,"binding, competition with immobilised ligand",10 µM,inhibition,96%
Cn1cncc1[C@](O)(COc1ccc(C#N)cc1-c1ccc(OC(F)(F)F)cc1)c1ccc(C#N)cc1,"cell-free assay, competition with immobilised ligand",1 µM,remaining binding,98%
Cc1nn(C)cc1-c1nc2c(N3CCN(Cc4ccc(Cl)cc4)CC3)c(Cl)cnc2[nH]1,"binding, competition with immobilised ligand",1 µM,remaining binding,100%
Cn1cc(-c2cc(F)cc(N3CCn4c(cc5c4CCCC5)C3=O)c2CO)cc(Nc2ccc(N3CCN(C4COC4)CC3)cn2)c1=O,"enzyme activity, inhibitor",0.1 µM,inhibition,22%
